A word on the AUC: it is concentration integrated over time. In general, half-life refers to how long it takes for the measured level to halve. A lower half-life goes with fast loss. The term IC50 denotes the concentration at which inhibition is half-maximal. High values mean weaker potency, low ones greater potency.

The structures appear in SMILES notation.

Data set [1] in a line: Area under curve was determined after intravenous administration of a dose of 0.5 mg/kg. In kind it is ADME, organism-based. The arrangement: dose 0.5 mg/kg, route intravenous. Particulars: in vivo. In outline: (§1)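 Male rhesus monkeys received a single iv dose in ethanol/PEG400/saline (10/40/50, v/v/v) via the brachiocephalic vein. Femoral vein blood was drawn at 5, 15, 30 min and 1, 2, 4, 6, 8, 24 h. Plasma was extracted with ethyl acetate and assayed by LC/MS/MS against an internal standard (LOQ 2.0 ng/mL). AUC came from linear/log trapezoidal rule with extrapolation by Ct/λ; t1/2 = 0.693/λ; Clp = dose/AUC(0-∞).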

A short description of data set [2]: Area under curve was determined after intravenous administration of a dose of 3 mg/kg. In kind it is ADME, organism-based. The arrangement: dose 3 mg/kg, route intravenous. Conditions: in vivo. In outline: as §1
Data set [3] is described as follows: Half life period was determined after intravenous administration of 0.5 mg/kg. Particulars: in vivo. In kind it is ADME, organism-based. The arrangement: dose 0.5 mg/kg, route intravenous. In outline: as §1
Data set [4] in a line: Half life period was determined after intravenous administration of 3 mg/kg. It is filed as ADME, organism-based. Particulars: in vivo. The arrangement: dose 3 mg/kg, route intravenous. In outline: as §1
Data set [5] is described as follows: Plasma clearance was determined fter intravenous administration of a dose of 0.5 mg/kg. It is filed as ADME, organism-based. The arrangement: dose 0.5 mg/kg, route intravenous. Particulars: read-out: ClP. The method in brief: as §1
Data set [6] can be described thus: Plasma clearance was determined fter intravenous administration of a dose of 3 mg/kg. In kind it is ADME, organism-based. The arrangement: dose 3 mg/kg, route intravenous. Conditions: read-out: ClP. In outline:
as §1

The target in data set [7] is T1, Gonadotropin-releasing hormone receptor (Rattus norvegicus, UniProt P30969).
T1 sequence (P30969 whole entry): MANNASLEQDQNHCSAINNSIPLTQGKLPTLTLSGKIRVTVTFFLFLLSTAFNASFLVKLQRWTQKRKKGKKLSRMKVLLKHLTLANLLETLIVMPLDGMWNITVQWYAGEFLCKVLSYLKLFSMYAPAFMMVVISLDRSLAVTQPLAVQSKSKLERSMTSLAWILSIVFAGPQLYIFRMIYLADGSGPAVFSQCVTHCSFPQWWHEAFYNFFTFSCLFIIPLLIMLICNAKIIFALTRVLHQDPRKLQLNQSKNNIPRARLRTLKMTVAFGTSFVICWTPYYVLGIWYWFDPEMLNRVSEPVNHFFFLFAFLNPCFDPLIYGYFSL
The data set can be described thus: In vitro inhibition of binding to GnRH receptor in rat. In outline: (§2)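 Crude membranes came from rat pituitary (rat) or from CHO-K1 cells stably expressing human GnRH receptor (human). Competition was run against [125I-Tyr5]buserelin (1000 Ci/mmol) in 50 mM Tris-HCl pH 7.5 with 2 mM MgCl2 and 0.1% BSA. IC50 is the concentration giving 50% inhibition of specific binding.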

Data set [8] concerns the target T1, Gonadotropin-releasing hormone receptor. The data set can be described thus: Functional antagonism at GnRH receptor in rat (PI turnover).
The target in data set [9] is T2, Gonadotropin-releasing hormone receptor (Homo sapiens, UniProt P30968).
T2 sequence (P30968 whole entry): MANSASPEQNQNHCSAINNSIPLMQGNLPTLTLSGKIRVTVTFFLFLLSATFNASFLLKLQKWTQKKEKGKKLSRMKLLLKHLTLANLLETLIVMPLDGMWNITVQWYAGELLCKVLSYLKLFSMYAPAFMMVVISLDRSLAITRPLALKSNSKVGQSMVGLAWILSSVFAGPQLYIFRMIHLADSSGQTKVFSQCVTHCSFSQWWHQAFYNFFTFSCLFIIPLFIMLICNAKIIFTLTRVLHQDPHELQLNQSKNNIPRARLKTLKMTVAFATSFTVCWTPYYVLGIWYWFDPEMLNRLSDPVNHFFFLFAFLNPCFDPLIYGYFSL
Description: Functional antagonism at the human GnRH receptor (PI turnover). The method in brief:
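CHO cells stably expressing human GnRH receptor were labelled 48 h with 1 μCi [3H]inositol in inositol-free F12 with 10% dialyzed FBS. After washing with PBS containing 10 mM LiCl, cells were preincubated with graded compound for 2 h at 37 °C. 0.5 nM GnRH was then added for 60 min, followed by formic acid lysis. IC50 is inhibition of GnRH-stimulated PI hydrolysis.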

Data set [10] concerns the target T2, Gonadotropin-releasing hormone receptor. Description: In vitro inhibition of binding to GnRH receptor in human. The method in brief: as §2

As to `Cc1cc(-c2c(OCC[C@@H]3CCN3)c3cc(C(=O)Nc4ccncn4)c(Cl)cc3[nH]c2=O)cc(C)c1C`, the values for the AUC in [1] and in data set [2] were 303 ng·h/mL and 1320 ng·h/mL, respectively. In addition, the figures for the half-life in data set [3] and in data set [4] were 9.5 h and 5 h, respectively. Moreover, the clearance in data set [5] was determined as 30 mL/min/kg; in [6], 33 mL/min/kg. The IC50 in data set [7] amounted to 4 nM; in data set [8] it was 81 nM; in data set [9] it was 1 nM; in data set [10] it was 0.44 nM.

The record behind these values is ChEMBL document CHEMBL1134373, “A potent, nonpeptidyl 1H-quinolone antagonist for the gonadotropin-releasing hormone receptor” (J Med Chem, 2001).
